Assay results as given in publication PMC5405180 (EBioMedicine, 2017).
One block for each compound: values may come before it. Where a SMILES comes first, the peptide text is derived from it. The star is where a group is joined. Cbz = O=C(OCc1ccccc1)*

Columns and labels:
[1] = system: adjuvant-induced arthritis (AIA) in mice; test: Adjuvant-induced arthritis; assay type: in vivo
Method in brief: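 AIA induced in 8-week-old C57BL/6 mice with 2 mg CFA given intradermally. Test compound was given at 3 mg/kg i.p. daily for 2 weeks, with PBS as vehicle. Ankle and footpad thickness were tracked over the 2 weeks (6 mice/group, mean ± SD). Joints were fixed in […] for 1 day and decalcified in 5% formic acid for 2 weeks. Sections were blocked with 10% goat serum, then stained overnight at 4 °C with anti-F4/80 (1/50), biotinylated anti-rabbit IgG, streptavidin-peroxidase and DAB.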

[2] = system: murine peritoneal macrophages; test: LPS-stimulated murine peritoneal macrophages; assay type: cell-based; details: 0.8 μM
NF-κB p65 = test: p65 phosphorylation/translocation and IκB degradation; assay type: cell-based, murine; details: RAW 264.7, LPS 1 µg/ml
Method in brief: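 RAW 264.7 cells were incubated in cytoplasmic lysis buffer for 15 min on ice and centrifuged; the supernatant was taken as the cytosolic fraction. The pellet was taken up in nuclear lysis buffer and spun for 20 min at 12,000 rpm. Fractions were run on SDS-PAGE, transferred to nitrocellulose and probed for p65, with NMP p84 and α-tubulin as fraction markers, using ECL detection. Whole-cell lysates were prepared in RIPA buffer for 15 min at 4 °C and protein measured by Bradford assay.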

NFAT5 [3] = test: NFAT5-dependent GFP reporter assay; assay type: cell-based, murine; details: for IC50: Mus musculus, RAW264.7, read-out: IC50, NFAT5-dependent reporter activity
Method in brief: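 Cells were stimulated with LPS (1 μg/ml) for 20 h alongside graded test compound or BBR. GFP was read by flow cytometry and expressed as % ΔMFI = (treated MFI − untreated MFI) × 100 / untreated MFI.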

ELK = ELK promoter reporter assay; assay type: cell-based; details: 1 µM test compound
[4] = target: NF-κB p65 binding to Nfat5 promoter 1 (Homo sapiens, UniProt Q04206); test: Electrophoretic mobility shift assay; details: recombinant p65 400 ng; KRN2 5, 20, 50 μM; MG132 20 μM
NFAT5 promoter = test: Nfat5 promoter GFP reporter assay; assay type: cell-based, murine; details: RAW 264.7, 1 μM
Method in brief: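 RAW 264.7 cells carried a GFP reporter containing two NF-κB binding sites from upstream of the Nfat5 gene. Cells were preincubated with test compound (1 μM) for 1 h, then stimulated for 20 h with either LPS (1 μg/ml) or NaCl (45 mM). GFP was measured by flow cytometry as % ΔMFI relative to untreated cells. Three independent experiments.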

p38 MAPK = p38 MAPK activity; assay type: cell-based; details: RAW 264.7, LPS 1 µg/ml, KRN2 0.8 µM
[5] = target: NF-κB p65 binding to the Nfat5 promoter (Mus musculus, UniProt Q04207); test: ChIP assay; assay type: cell-based, murine; details: RAW 264.7, 1 μM, LPS 1 μg/ml 12 h
Method in brief: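 RAW 264.7 cells were pretreated with test compound (1 μM) for 1 h, then given LPS (1 μg/ml) for 12 h. Cells were fixed in 1% formaldehyde for 10 min at 37 °C, nuclei isolated and chromatin sonicated, with an input aliquot kept. Immunoprecipitation used anti-p65. DNA was extracted with phenol/chloroform, ethanol-precipitated and PCR-amplified with Nfat5 promoter primers; Nfat5 exon primers served as negative control. Three independent experiments.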

NFAT1 = test: NFAT promoter reporter assay; assay type: cell-based, human; details: HEK293 cells stimulated with PMA, 1 μM
NFAT5 [6] = test: High salt-induced NFAT5 and tonicity-inducible gene expression in RAW 264.7; assay type: cell-based, murine; details: for high salt-induced increase in NFAT5 mRNA and protein: RAW 264.7, NaCl 45 mM 12 h, KRN2 1 μM, SB203580 5 μM
[7] = system: murine peritoneal macrophages; test: High salt-stimulated murine peritoneal macrophages; assay type: cell-based; details: NaCl 45 mM 6 h, 0.8 μM
NFAT5 [8] = test: LPS-induced NFAT5 expression and nuclear translocation; assay type: cell-based, murine
CREB = CREB promoter reporter assay; assay type: cell-based; details: 1 µM test compound
murine splenocytes = test: LPS-stimulated murine splenocytes; assay type: cell-based; details: total splenocytes of mice, LPS 1 μg/ml 24 h, 0.8 μM
[9] = Pharmacokinetic profile in rats; assay type: in vivo; details: rat
Method in brief: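 Rats were dosed intravenously or orally and plasma concentration–time profiles were obtained. Half-life came from the oral profile. Oral bioavailability (F%) was calculated from oral versus intravenous exposure.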

RAW 264.7 macrophages = test: Pro-inflammatory NFAT5 target gene expression in LPS-stimulated RAW 264.7; assay type: cell-based, murine
RAW 264.7 cells = test: NO production; assay type: cell-based, murine; details: RAW 264.7, LPS 1 μg/ml 24 h, Griess assay
Method in brief: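 RAW 264.7 macrophages were kept in RPMI 1640 with 10% FBS. Cells were preincubated for 1 h with graded test compound, then stimulated with LPS (1 μg/ml) for 24 h. Supernatant was mixed with an equal volume of Griess reagent for 15 min at room temperature to give nitrite. Three independent experiments, each in triplicate, mean ± SD.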

[10] = system: mice with collagen-induced arthritis (CIA); test: Collagen-induced arthritis; assay type: in vivo
ROS = ROS production by flow cytometry; assay type: cell-based, murine; details: RAW 264.7, LPS 1 µg/ml, KRN2 0.8 µM
splenocytes of CIA mice = test: LPS-stimulated splenocytes from treated CIA mice; assay type: in vivo; details: splenocytes of CIA mice treated orally, LPS 1 μg/ml 24 h
Method in brief: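 CIA was induced in mice by CII/CFA immunization with a CII/IFA boost. Mice received oral test compound at 15 or 60 mg/kg on alternate days, or vehicle. Splenocytes from these mice were cultured with LPS (1 μg/ml) for 24 h.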

[11] = 3 mg/kg peritoneally, versus vehicle

Sequence of NF-κB p65 binding to Nfat5 promoter 1 (Q04206 whole entry): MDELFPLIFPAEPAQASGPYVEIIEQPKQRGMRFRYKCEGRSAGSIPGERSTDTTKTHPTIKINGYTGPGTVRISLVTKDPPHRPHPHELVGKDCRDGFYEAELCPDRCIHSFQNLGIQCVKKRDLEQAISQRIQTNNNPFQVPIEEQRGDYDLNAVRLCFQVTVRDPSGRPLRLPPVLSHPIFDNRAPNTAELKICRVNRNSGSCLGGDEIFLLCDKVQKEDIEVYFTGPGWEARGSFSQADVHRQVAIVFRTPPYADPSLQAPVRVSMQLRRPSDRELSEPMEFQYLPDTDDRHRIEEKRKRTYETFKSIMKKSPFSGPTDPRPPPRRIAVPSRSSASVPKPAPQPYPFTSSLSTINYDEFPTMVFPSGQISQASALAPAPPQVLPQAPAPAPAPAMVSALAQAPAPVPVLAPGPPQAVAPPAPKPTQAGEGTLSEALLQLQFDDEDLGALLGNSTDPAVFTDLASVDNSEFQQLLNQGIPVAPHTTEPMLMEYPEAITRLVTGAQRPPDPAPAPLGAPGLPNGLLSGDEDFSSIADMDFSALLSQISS
Sequence of NF-κB p65 binding to the Nfat5 promoter (Q04207 whole entry): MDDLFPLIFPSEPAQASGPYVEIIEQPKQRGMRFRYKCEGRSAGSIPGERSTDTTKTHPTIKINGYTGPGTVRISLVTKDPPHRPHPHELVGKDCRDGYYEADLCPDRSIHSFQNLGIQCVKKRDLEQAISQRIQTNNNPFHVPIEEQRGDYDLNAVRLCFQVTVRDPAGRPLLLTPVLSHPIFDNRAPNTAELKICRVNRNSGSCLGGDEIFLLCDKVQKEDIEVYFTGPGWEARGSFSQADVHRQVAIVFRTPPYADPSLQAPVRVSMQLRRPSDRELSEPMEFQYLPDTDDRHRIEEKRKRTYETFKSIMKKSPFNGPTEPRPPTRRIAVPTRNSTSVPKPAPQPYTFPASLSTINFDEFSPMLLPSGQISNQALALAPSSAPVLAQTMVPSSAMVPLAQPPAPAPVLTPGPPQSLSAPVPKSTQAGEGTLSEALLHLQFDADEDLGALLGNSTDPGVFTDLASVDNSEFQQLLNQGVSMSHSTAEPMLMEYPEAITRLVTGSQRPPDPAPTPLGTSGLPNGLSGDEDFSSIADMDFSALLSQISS

IC50 (NFAT5 [3]): 100 nM
ELK-dependent reporter (luciferase) activity (ELK): not suppressed
NF-κB p65 binding to Nfat5 promoter 1 [4]: dose-dependently inhibited
recruitment of NF-κB p65 to the Nfat5 promoter region [5]: nearly completely eliminated
CREB-dependent reporter (luciferase) activity (CREB): not suppressed
plasma level after oral administration ([9]; oral administration): not detectable
Compound: COc1ccc2c(Cc3ccccc3F)c3[n+](cc2c1OC)CCc1cc2c(cc1-3)OCO2.[Br-] [KRN2, 13-(2-Fluorobenzyl)-9,10-dimethoxy-5,6-dihydro-[1,3]dioxolo[4,5-g]isoquinolino[3,2-a]isoquinolin-7-ium bromide]
number of anti-F4/80+ cells infiltrated in joints ([1]; 3 mg/kg peritoneally): declined
paw swelling (ankle and footpad diameter) ([1]; 3 mg/kg peritoneally every day for 2 weeks, versus vehicle): significantly lower
inflammatory cell infiltration, synovial hyperplasia, and joint destruction (H&E) [1, 11]: lesser degrees
LPS-stimulated increase in NFAT5 protein and mRNA [2]: mitigated
expression levels of Il6 and Tnf ([2]; LPS): decreased
degradation of IκB (NF-κB p65): nor blocked
phosphorylation and translocation of p65 (NF-κB p65): neither influenced
anti-NFAT5 activity relative to BBR (NFAT5 [3]; ratio of IC50 values, KRN2 versus BBR): 40 times
LPS-induced NFAT5 promoter activity (NFAT5 promoter; LPS 1 μg/ml 20 h): specifically repressed
high salt-induced NFAT5 promoter activity (NFAT5 promoter; NaCl 45 mM 20 h): failed to reduce
p38 MAPK activity (p38 MAPK): neither ROS nor p38 MAPK activity was affected
NFAT1-dependent reporter activity (NFAT1): only slightly inhibited
high salt-induced increase in NFAT5 mRNA and protein (NFAT5 [6]): did not repress
mRNA expression levels of Ar and Bgt (NFAT5 [6]; RAW 264.7 stimulated with high salt (NaCl 45 mM 12 h), 0.8 μM): had no effect
high salt-induced increase in Nfat5 mRNA expression [7]: neither mitigated
LPS-induced NFAT5 mRNA and protein expression (NFAT5 [8]; RAW 264.7, 0.8 μM, LPS 1 μg/ml): nearly completely blocked
translocation of NFAT5 into the nucleus (NFAT5 [8]; RAW 264.7, 0.8 μM, LPS 1 μg/ml 12 h): inhibited
LPS-stimulated increase in NFAT5 protein expression (NFAT5 [8]; RAW 264.7 macrophages, 0.5 μM, western blot): significantly suppressed
iNOS, IL-6, and TNF-α expressions (murine splenocytes): decreases
mRNA and protein expression levels of IL-6, TNF-α, and GM-CSF (RAW 264.7 macrophages; RAW 264.7, 0.8 μM, LPS 1 μg/ml): significantly decreased
expression level of iNOS (RAW 264.7 macrophages; RAW 264.7, LPS 1 μg/ml 24 h, western blot): dose-dependently lowered
NO production (RAW 264.7 cells): dose-dependently lowered
arthritis severity ([10]; 3 mg/kg peritoneally every day for 3 weeks from day 21): significantly decreased
serum levels of anti-type II collagen antibody, IL-6, and TNF-α ([10]; 3 mg/kg peritoneally, day 40): significantly decreased
inflammatory cell infiltration, synovial hyperplasia, and joint destruction [10, 11]: limited degree
number of anti-F4/80+ macrophages in joints [10, 11]: significantly lower
CIA development ([10]; oral 3 mg/kg every other day for 3 weeks from day 21 (data not shown)): failed to suppress
ROS (ROS): neither ROS nor p38 MAPK activity was affected

IC50 (NFAT5 [3]): 750 nM
half-life ([9]; plasma, po): > 8 h
Compound: COc1ccc2c(Cc3ccccc3F)c3n(c(=O)c2c1OC)CCc1cc2c(cc1-3)OCO2 [KRN5, 13-(2-Fluorobenzyl)-9,10-dimethoxy-5,6-dihydro-8H-[1,3]dioxolo[4,5-g]isoquinolino[3,2-a]isoquinolin-8-one]
NFAT5 expression in spleen cells stimulated by LPS (splenocytes of CIA mice): reduced
expressions of NFAT5, IL-6, MCP-1, and GM-CSF (RAW 264.7 macrophages; RAW 264.7, 1 μM, LPS 1 μg/ml 24 h): inhibited
efficacy in suppressing arthritis compared to methotrexate ([10]; oral 60 mg/kg, methotrexate 5 mg/kg orally twice a week): more potent
arthritis severity ([10]; oral 15 and 60 mg/kg every other day for 3 weeks from day 21): dose-dependently mitigated
serum anti-type II collagen IgG ([10]; oral, day 44): significantly decreased
side effects ([10]; oral, throughout the experiments (data not shown)): no side effects were noted

Second part, the compound before the results:

Compound: COc1ccc2cc3[n+](cc2c1OC)CCc1cc2c(cc1-3)OCO2 [Berberine, reference compound]
IC50 (NFAT5 [3]): 4000 nM

Compound: C[S+]([O-])c1ccc(-c2nc(-c3ccncc3)c(-c3ccc(F)cc3)[nH]2)cc1 (stereo not drawn) [SB253580, reference compound]
high salt-induced increase in NFAT5 mRNA and protein (NFAT5 [6]): completely blocked

Compound: CC(C)C[C@@H](C=O)NC(=O)[C@H](CC(C)C)NC(=O)[C@H](CC(C)C)NC(=O)OCc1ccccc1 [MG132, reference compound] (Cbz-Leu-Leu-Leu-aldehyde)
NF-κB p65 binding to Nfat5 promoter 1 [4]: did not affect it
